Data taken from ChEMBL document CHEMBL1914420, “Investigation of the pyrazinones as PDE5 inhibitors: evaluation of regioisomeric projections into the solvent region” (Bioorg Med Chem Lett, 2011).
≈ marks a conversion by molar mass, not a printed value.

Tests used:
[1] = molecular target: cGMP-specific 3',5'-cyclic phosphodiesterase (Homo sapiens, UniProt O76074); test: Inhibition of PDE5
[2] = Selectivity ratio of IC50 for PDE6 to IC50 for PDE5
Outline: (§1)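 Fold selectivity calculated as PDE11 IC50/PDE5 IC50 or PDE6 IC50/PDE5 IC50, with IC50 values in nM.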

[3] = Selectivity ratio of IC50 for PDE11 to IC50 for PDE5; outline: as §1
[4] = Solubility of the compound at pH 6.5; format: physicochemical; details: buffer
[5] = Metabolic stability in human liver microsomes assessed as compound remaining after 1 hr; format: ADME, Microsome; details: read-out: Stability
Outline: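 Human liver microsomes; percent parent compound remaining after 1 h incubation.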

[6] = Clearance in rat at 2 mg/kg at pH 5; format: ADME, organism-based; parameters: dose 2 mg/kg; details: in vivo
[7] = Volume of distribution in rat; format: ADME, organism-based; details: in vivo
Rattus norvegicus = species: Rattus norvegicus; test: Unbound volume of distribution in rat; format: ADME, organism-based; details: in vivo
[8] = Clearance in dog at 2 mg/kg; format: ADME, organism-based, Canis lupus familiaris; parameters: dose 2 mg/kg; details: in vivo
Outline: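 Clearance in mL/min/kg after a 2 mpk dose (n = 3) in vehicle 70% PEG400/20% 0.05 M citrate buffer/10% ethanol, pH 5.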

[9] = Volume of distribution in dog; format: ADME, organism-based, Canis lupus familiaris; details: in vivo
Outline: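 Volume of distribution expressed in L/kg.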

[10] = Oral bioavailability in rat at 2 mg/kg; format: ADME, organism-based; details: in vivo

| IC50 [1] | Ratio IC50 [2] | Ratio IC50 [3] | SMILES | other results |
| --- | --- | --- | --- | --- |
| 0.27 nM | 47 | 1390 | CCCOCCn1c(=O)nc(N[C@@H]2CCCC[C@H]2C(=O)O)c2nnc(-c3ccc(OC)nc3)cc21 (racemic) | – |
| 0.1 nM | 1020 | 3830 | CCCOCCn1c(=O)nc(NC2CCC(O)CC2)c2ncc(-c3ccc(OC)nc3)cc21 (stereo unspecified) | – |
| 0.38 nM | 2200 | 4170 | COc1ccc(-c2cc3c(nn2)c(NCC(=O)N(C)C)nc(=O)n3CCOCC(F)(F)F)cn1 | – |
| 0.13 nM | 110 | 76 | CCCOCCn1c(=O)nc(N[C@H](C)C(=O)O)c2nnc(-c3ccc(OC)nc3)cc21 | – |
| 0.1 nM | 450 | 9560 | CCCOCCn1c(=O)nc(NCCOC(C)C)c2cnc(-c3ccc(OC)nc3)cc21 | – |
| 1.3 nM | 124 | 834 | CCCOCCn1c(=O)nc(N2CCN(CCO)CC2)c2nnc(-c3ccc(OC)nc3)cc21 | – |
| 0.01 nM | 119 | 532 | CCCOCCn1c(=O)nc(N2CCC(C(=O)O)CC2)c2nnc(-c3ccc(OC)nc3)cc21 | – |
| 0.06 nM | 162 | 297 | CCCOCCn1c(=O)nc(N2CCCC(C(=O)O)C2)c2nnc(-c3ccc(OC)nc3)cc21 (stereo unspecified) | – |
| 0.09 nM | 573 | 6820 | CCCOCCn1c(=O)nc(NCCN2CCOCC2)c2nnc(-c3ccc(OC)nc3)cc21 | – |
| 1.38 nM | 181 | > 1450 | CCCOCCn1c(=O)nc(N2CCN(CCO)CC2)c2cnc(-c3ccc(OC)nc3)cc21 | – |
| 0.05 nM | 200 | 1320 | CCCOCCn1c(=O)c(NC2CCC(O)CC2)nc2cnc(-c3ccc(OC)nc3)cc21 (stereo unspecified) | solubility [4]: 21 µM (≈ 9.52 µg/mL); remaining at 1 h [5]: 84%; clearance [6]: 5.5 mL/min/kg; Vd [7]: 1.35 L/kg; Vdu (Rattus norvegicus): 96 L/kg; clearance [8]: 5.5 mL/min/kg; Vd [9]: 3.5 L/kg; bioavailability [10]: 50% |
| 0.02 nM | 110 | 296 | CCCOCCn1c(=O)nc(N[C@@H]2CCCC[C@@H]2C(=O)O)c2nnc(-c3ccc(OC)nc3)cc21 (racemic) | – |
| 0.28 nM | 194 | 240 | CCCOCCn1c(=O)nc(N2CCC(O)CC2)c2nnc(-c3ccc(OC)nc3)cc21 | – |
| – | 48 | 675 | CCCOCCn1c(=O)c(NC2CCC(O)CC2)nc2ncc(-c3ccc(OC)nc3)cc21 (stereo unspecified) | – |
| 0.05 nM | 145 | 129 | CCCOCCn1c(=O)nc(NC(C)(C)C(=O)O)c2nnc(-c3ccc(OC)nc3)cc21 | – |
| 0.02 nM | 246 | 541 | CCCOCCn1c(=O)nc(NC2CCC(C(=O)O)CC2)c2nnc(-c3ccc(OC)nc3)cc21 (stereo unspecified) | – |
| 0.04 nM | 254 | 1060 | CCCOCCn1c(=O)nc(N2CCC(CC(=O)O)CC2)c2nnc(-c3ccc(OC)nc3)cc21 | – |
| 1.64 nM | 381 | > 1220 | CCCOCCn1c(=O)nc(N2CCN(CCO)CC2)c2ncc(-c3ccc(OC)nc3)cc21 | – |
